Experimental data taken from ChEMBL document CHEMBL3992547, “Antimicrobial activity of rhodanine-3-acetic acid derivatives” (Bioorg Med Chem, 2017).
Converted amounts (≈) assume the structure as drawn. The source made the active and inactive calls. No cut-off for these calls is given here.

Tests used:
[1] = tested on: Mycobacterium tuberculosis; experiment: Antimycobacterial activity against Mycobacterium tuberculosis H37Rv 331/88 measured after 14 days by micromethod; assay type: functional; conditions: H37Rv 331/88, 336 h
[2] = tested on: Mycobacterium tuberculosis; experiment: Antimycobacterial activity against Mycobacterium tuberculosis H37Rv 331/88 measured after 21 days by micromethod; assay type: functional; conditions: H37Rv 331/88, 504 h
[3] = tested on: Mycobacterium avium; experiment: Antimycobacterial activity against Mycobacterium avium 330/88 measured after 14 days by micromethod; assay type: functional; conditions: 330/88, 336 h
[4] = tested on: Mycobacterium avium; experiment: Antimycobacterial activity against Mycobacterium avium 330/88 measured after 21 days by micromethod; assay type: functional; conditions: 330/88, 504 h
[5] = tested on: Mycobacterium kansasii; experiment: Antimycobacterial activity against Mycobacterium kansasii isolate 235/80 after 7 days by micromethod; assay type: functional; conditions: isolate 235/80, 168 h
[6] = tested on: Mycobacterium kansasii; experiment: Antimycobacterial activity against Mycobacterium kansasii isolate 235/80 after 14 days by micromethod; assay type: functional; conditions: isolate 235/80, 336 h
[7] = tested on: Mycobacterium kansasii; experiment: Antimycobacterial activity against Mycobacterium kansasii isolate 235/80 after 21 days by micromethod; assay type: functional; conditions: isolate 235/80, 504 h
[8] = tested on: Mycobacterium kansasii; experiment: Antimycobacterial activity against Mycobacterium kansasii isolate 6509/96 after 7 days by micromethod; assay type: functional; conditions: isolate 6509/96, 168 h
[9] = tested on: Mycobacterium kansasii; experiment: Antimycobacterial activity against Mycobacterium kansasii isolate 6509/96 after 14 days by micromethod; assay type: functional; conditions: isolate 6509/96, 336 h
[10] = tested on: Mycobacterium kansasii; experiment: Antimycobacterial activity against Mycobacterium kansasii isolate 6509/96 after 21 days by micromethod; assay type: functional; conditions: isolate 6509/96, 504 h
[11] = Solubility of the compound in Sula's semisynthetic medium up to 1 mM; assay type: physicochemical
[12] = tested on: Staphylococcus aureus; experiment: Antibacterial activity against Staphylococcus aureus CCM 4516/08 incubated for 24 hrs under dark condition by microdilution broth assay; assay type: functional; conditions: CCM 4516/08, 24 h
Method in brief: (§1)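 Broth microdilution per M07-A07, modified, in Mueller-Hinton broth adjusted to pH 7.4 (±0.2). Inoculum is prepared in sterile water to McFarland 0.5 (1.5 × 10⁸ CFU/mL). Plates are incubated in the dark at 35 °C in humid air. MIC is read after 24 and 48 h as at least 95% growth reduction versus control (IC₉₅).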

[13] = tested on: Staphylococcus aureus; experiment: Antibacterial activity against Staphylococcus aureus CCM 4516/08 incubated for 48 hrs under dark condition by microdilution broth assay; assay type: functional; conditions: CCM 4516/08, 48 h; method in brief: as §1
[14] = tested on: Staphylococcus aureus; experiment: Antibacterial activity against methicillin-resistant Staphylococcus aureus H 5996/08 incubated for 24 hrs under dark condition by microdilution broth assay; assay type: functional; conditions: H 5996/08, 24 h
Method in brief: (§2)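 Microdilution broth method modified per M07-A07, in Mueller-Hinton broth adjusted to pH 7.4 (±0.2). Inoculum made in sterile water to 0.5 McFarland (1.5 × 10⁸ CFU/mL). Plates incubated in the dark at 35 °C in a humid atmosphere, with reads at 24 and 48 h. MIC taken as at least 95% growth reduction (IC₉₅) versus control.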

[15] = tested on: Staphylococcus aureus; experiment: Antibacterial activity against methicillin-resistant Staphylococcus aureus H 5996/08 incubated for 48 hrs under dark condition by microdilution broth assay; assay type: functional; conditions: H 5996/08, 48 h; method in brief: as §2
[16] = tested on: Staphylococcus epidermidis; experiment: Antibacterial activity against Staphylococcus epidermidis H 6966/08 incubated for 24 hrs under dark condition by microdilution broth assay; assay type: functional; conditions: H 6966/08, 24 h; method in brief: as §1
[17] = tested on: Staphylococcus epidermidis; experiment: Antibacterial activity against Staphylococcus epidermidis H 6966/08 incubated for 48 hrs under dark condition by microdilution broth assay; assay type: functional; conditions: H 6966/08, 48 h; method in brief: as §1
[18] = tested on: Escherichia coli; experiment: Antibacterial activity against Escherichia coli CCM 4517 incubated for 24 hrs under dark condition by microdilution broth assay; assay type: functional; conditions: CCM 4517, 24 h; method in brief: as §1
[19] = tested on: Escherichia coli; experiment: Antibacterial activity against Escherichia coli CCM 4517 incubated for 48 hrs under dark condition by microdilution broth assay; assay type: functional; conditions: CCM 4517, 48 h; method in brief: as §1
[20] = tested on: Klebsiella pneumoniae; experiment: Antibacterial activity against Klebsiella pneumoniae D 11750/08 up to 500 uM incubated for 24 to 48 hrs under dark condition by microdilution broth assay; assay type: functional; method in brief: as §1
[21] = tested on: Klebsiella pneumoniae; experiment: Antibacterial activity against ESBL positive Klebsiella pneumoniae J 14368/08 up to 500 uM incubated for 24 to 48 hrs under dark condition by microdilution broth assay; assay type: functional; method in brief: as §1
[22] = tested on: Pseudomonas aeruginosa; experiment: Antibacterial activity against Pseudomonas aeruginosa CCM 1961 up to 500 uM incubated for 24 to 48 hrs under dark condition by microdilution broth assay; assay type: functional; method in brief: as §1
[23] = tested on: Candida albicans; experiment: Antifungal activity against Candida albicans ATCC 44859 after 24 hrs by microdilution broth assay; assay type: functional; conditions: ATCC 44859, 24 h
Method in brief: (§3)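 Broth microdilution per CLSI M27-A3 and M38-A2 in RPMI 1640 with glutamine, buffered to pH 7.0 with MOPS. Compounds are diluted in DMSO. Final inoculum is 5 × 10³ CFU/mL for yeasts and 0.5–5 × 10⁴ CFU/mL for moulds. Plates are incubated in the dark at 35 °C in humid air and read visually and/or at 540 nm after 24 and 48 h. MIC is ≥80% growth reduction (IC₈₀) for yeasts and ≥50% (IC₅₀) for filamentous fungi.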

[24] = tested on: Candida albicans; experiment: Antifungal activity against Candida albicans ATCC 44859 after 48 hrs by microdilution broth assay; assay type: functional; conditions: ATCC 44859, 48 h; method in brief: as §3
[25] = tested on: Candida tropicalis; experiment: Antifungal activity against Candida tropicalis 156 after 24 hrs by microdilution broth assay; assay type: functional; conditions: Candida tropicalis, 156, 24 h; method in brief: as §3
[26] = tested on: Candida tropicalis; experiment: Antifungal activity against Candida tropicalis 156 after 48 hrs by microdilution broth assay; assay type: functional; conditions: Candida tropicalis, 156, 48 h; method in brief: as §3
[27] = tested on: Nakaseomyces glabratus; experiment: Antifungal activity against Candida glabrata 20/I after 24 hrs by microdilution broth assay; assay type: functional; method in brief: as §3
[28] = tested on: Nakaseomyces glabratus; experiment: Antifungal activity against Candida glabrata 20/I after 48 hrs by microdilution broth assay; assay type: functional; method in brief: as §3
[29] = tested on: Trichosporon asahii; experiment: Antifungal activity against Trichosporon asahii 1188 after 24 hrs by microdilution broth assay; assay type: functional; conditions: Trichosporon asahii, 1188, 24 h; method in brief: as §3
[30] = tested on: Trichosporon asahii; experiment: Antifungal activity against Trichosporon asahii 1188 after 48 hrs by microdilution broth assay; assay type: functional; conditions: Trichosporon asahii, 1188, 48 h; method in brief: as §3
[31] = tested on: Aspergillus fumigatus; experiment: Antifungal activity against Aspergillus fumigatus 231 after 24 hrs by microdilution broth assay; assay type: functional; conditions: Aspergillus fumigatus, 231, 24 h; method in brief: as §3
[32] = tested on: Aspergillus fumigatus; experiment: Antifungal activity against Aspergillus fumigatus 231 after 48 hrs by microdilution broth assay; assay type: functional; conditions: Aspergillus fumigatus, 231, 48 h; method in brief: as §3
[33] = tested on: Trichophyton mentagrophytes; experiment: Antifungal activity against Trichophyton mentagrophytes 445 after 72 hrs by microdilution broth assay; assay type: functional; conditions: Trichophyton mentagrophytes, 445, 72 h
Method in brief: (§4)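 Broth microdilution per CLSI M38-A2 in RPMI 1640 with glutamine, buffered to pH 7.0 with MOPS, with DMSO as diluent. Final inoculum is 0.5–5 × 10⁴ CFU/mL. Plates are incubated in the dark at 35 °C in humid air and read visually and/or at 540 nm after 72 and 120 h. MIC is at least 50% growth reduction versus control.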

[34] = tested on: Trichophyton mentagrophytes; experiment: Antifungal activity against Trichophyton mentagrophytes 445 after 120 hrs by microdilution broth assay; assay type: functional; conditions: Trichophyton mentagrophytes, 445, 120 h; method in brief: as §4
[35] = tested on: Pichia kudriavzevii; experiment: Antifungal activity against Candida krusei E28 after 24 to 48 hrs hrs by microdilution broth assay; assay type: functional; method in brief: as §3
[36] = tested on: Lichtheimia corymbifera; experiment: Antifungal activity against Absidia corymbifera 272 after 24 to 48 hrs hrs by microdilution broth assay; assay type: functional; method in brief: as §3
[37] = tested on: Enterococcus; experiment: Antibacterial activity against Enterococcus sp. J 14365/08 incubated for 24 hrs under dark condition by microdilution broth assay; conditions: J 14365/08, 24 h
[38] = tested on: Enterococcus; experiment: Antibacterial activity against Enterococcus sp. J 14365/08 incubated for 48 hrs under dark condition by microdilution broth assay; conditions: J 14365/08, 48 h

For O=C(CN1C(=O)CSC1=S)Oc1ccc([N+](=O)[O-])cc1, the MIC [1] was 500 µM (≈ 156 µg/mL), the MIC [2] was 500 µM (≈ 156 µg/mL) and the MIC [3] was 1000 µM (≈ 312 µg/mL). The MIC [4] was 1000 µM (≈ 312 µg/mL), the MIC [5] was 500 µM (≈ 156 µg/mL) and the MIC [6] was 500 µM (≈ 156 µg/mL). It also gave an MIC [7] of 1000 µM (≈ 312 µg/mL), an MIC [8] of 500 µM (≈ 156 µg/mL) and an MIC [9] of 500 µM (≈ 156 µg/mL). For the same compound, the MIC [10] was 500 µM (≈ 156 µg/mL), the solubility [11] was “Soluble” and the MIC95 [12] was 250 µM (≈ 78.1 µg/mL). It also gave an MIC95 [13] of 500 µM (≈ 156 µg/mL), an MIC95 [14] of 500 µM (≈ 156 µg/mL) and an MIC95 [15] of 500 µM (≈ 156 µg/mL). It also gave an MIC95 [16] of 500 µM (≈ 156 µg/mL), an MIC95 [17] of 500 µM (≈ 156 µg/mL) and an MIC95 [18] greater than 500 µM. For the same compound, the MIC95 [19] was greater than 500 µM, the Activity [20] was “inactive” and the Activity [21] was “inactive”. For the same compound, the Activity [22] was “inactive”, the MIC80 [23] was greater than 500 µM and the MIC80 [24] was greater than 500 µM. For the same compound, the MIC80 [25] was greater than 500 µM, the MIC80 [26] was greater than 500 µM and the MIC80 [27] was greater than 500 µM. It also gave an MIC80 [28] greater than 500 µM, an MIC80 [29] greater than 500 µM and an MIC80 [30] greater than 500 µM. It also gave an MIC50 [31] of 500 µM (≈ 156 µg/mL), an MIC50 [32] greater than 500 µM and an MIC50 [33] of 125 µM (≈ 39 µg/mL). For the same compound, the MIC50 [34] was 250 µM (≈ 78.1 µg/mL), the Activity [35] was “inactive” and the Activity [36] was “inactive”. It also gave an MIC95 [37] of 500 µM (≈ 156 µg/mL) and an MIC95 [38] of 500 µM (≈ 156 µg/mL).
